Columns and labels:
Rattus norvegicus [1] = test: Evaluated for blood pressure lowering activity in the conscious spontaneously hypertensive rats (SHR) (time to peak (h)) at a dose of 5 mg/kg; assay type: functional
Procedure, shortened: (§1)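 Conscious adult male SHR in restrainers at 32 °C, with tail-cuff and pulse-transducer SBP recording. Groups of 4–6 got a single gavage dose in 0.5% methylcellulose or vehicle alone. SBP was sampled at 0.5, 1, 2, 3 and 4 h post-dose, and the time (h) at which the peak SBP change occurred was recorded.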

Rattus norvegicus [2] = test: Evaluated for blood pressure lowering activity in spontaneously hypertensive rats (maximum change of systolic blood pressure (SBP)) at a dose of 5 mg/kg; assay type: functional, Artery
Procedure, shortened: (§2)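 Adult male SHR, conscious, restrained in a chamber at 32 °C. SBP measured indirectly by tail cuff with a pneumatic pulse transducer. After baseline, groups of 4–6 received a single oral gavage dose or vehicle (0.5% methylcellulose). SBP was read at 0.5, 1, 2, 3 and 4 h, and the maximum SBP change ± SEM was reported against the vehicle effect.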

Rattus norvegicus [3] = test: Evaluated for blood pressure lowering activity in spontaneously hypertensive rats (maximum change of systolic blood pressure (SBP)) at a dose of 10 mg/kg; assay type: functional, Artery; procedure, shortened: as §2
Rattus norvegicus [4] = test: Time to peak fall in systolic blood pressure in spontaneously hypertensive rats after oral administration of 10 mg/kg of the compound
Canis familiaris = test: Intravenous dose required to produce a 20-fold rightward shift in the phenylephrine dose-response curve in the dog; assay type: functional, Canis lupus familiaris
Procedure, shortened: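 Mongrel dogs, anesthetized and bilaterally vagotomized. Mean arterial pressure was recorded via carotid cannula, and drug was given iv through the jugular vein. Phenylephrine dose–response curves were run before and after antagonist. The iv dose (μg/kg) producing a 20-fold rightward shift (DR20) was calculated; n = animals tested.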

Rattus norvegicus [5] = test: Intravenous dose required to produce a 50% inhibition of the phenylephrine pressor response in the spontaneously hypertensive rats; assay type: functional
Procedure, shortened: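 Adult male SHR, anesthetized and bilaterally vagotomized. A carotid artery was cannulated for mean arterial pressure and a jugular vein for iv dosing. Phenylephrine pressor responses were measured before and after antagonist. The iv dose (μg/kg) giving 50% inhibition of the pressor response (ED50) was reported with fiducial limits.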

Rattus norvegicus [6] = species: Rattus norvegicus; test: Peroral dose required to produce a 50 mmHg drop in systolic blood pressure (SBP) in the spontaneously hypertensive rats; assay type: functional; settings: Artery, po
Procedure, shortened: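 Adult male SHR, conscious, tail-cuff indirect SBP at 32 °C. Groups of 4–6 were given single oral gavage doses of 0.5–20 mg/kg in 0.5% methylcellulose, with SBP followed over 4 h. The dose giving a 50 mmHg SBP fall (ED50SBP, mg/kg po) was calculated by regression analysis with 95% fiducial limits; n = animals tested.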

Rattus norvegicus [7] = test: Evaluated for blood pressure lowering activity in spontaneously hypertensive rats (maximum change of systolic blood pressure (SBP)) at a dose of 1.25 mg/kg; assay type: functional, Artery; procedure, shortened: as §2
Rattus norvegicus [8] = test: Time to peak fall in systolic blood pressure in spontaneously hypertensive rats after oral administration of 1.25 mg/kg of the compound
Rattus norvegicus [9] = test: Evaluated for blood pressure lowering activity in the conscious spontaneously hypertensive rats (SHR) (time to peak (h)) at a dose of 2.5 mg/kg; assay type: functional; procedure, shortened: as §1
Rattus norvegicus [10] = test: Evaluated for blood pressure lowering activity in spontaneously hypertensive rats (maximum change of systolic blood pressure (SBP)) at a dose of 2.5 mg/kg; assay type: functional, Artery; procedure, shortened: as §2
Rattus norvegicus [11] = test: Evaluated for blood pressure lowering activity in the conscious spontaneously hypertensive rats (SHR) (time to peak (h)) at a dose of 10 mg/kg; assay type: functional; procedure, shortened: as §1
Rattus norvegicus [12] = test: Time to reach peak blood pressure lowering effect in spontaneously hypertensive rats after oral administration of 2.5 mg/kg of the compound

## COc1ccccc1N1CCN(CCn2c(=O)c3cscc3n(C(=O)C(C)(C)C)c2=O)CC1
Rattus norvegicus [1]
  Time: 0.5 h
Rattus norvegicus [2]
  Delta SBP: -69 mmHg

## CCCCCC(=O)n1c(=O)n(CCN2CCN(c3ccccc3OC)CC2)c(=O)c2cscc21
Rattus norvegicus [1]
  Time: 0.5 h
Rattus norvegicus [2]
  Delta SBP: -42 mmHg

## COc1ccccc1N1CCN(CCCn2c(=O)[nH]c3ccsc3c2=O)CC1
Rattus norvegicus [3]
  Delta SBP: -43 mmHg
Rattus norvegicus [4]
  Time: 0.5 h

## COc1ccc(N2CCN(CCn3c(=O)[nH]c4cscc4c3=O)CC2)cc1
Rattus norvegicus [3]
  Delta SBP: -51 mmHg
Rattus norvegicus [4]
  Time: 0.5 h

## COc1ccccc1N1CCN(CCn2c(=O)[nH]c3sccc3c2=O)CC1
Canis familiaris
  DR20: 20 µg/kg
Rattus norvegicus [5]
  ED50: 0.0154 mg/kg
Rattus norvegicus [6]
  ED50: 1 mg/kg
Rattus norvegicus [7]
  Delta SBP: -50 mmHg
Rattus norvegicus [8]
  Time: 0.5 h

## C=CCn1c(=O)n(CCN2CCN(c3ccccc3OC)CC2)c(=O)c2cscc21
Rattus norvegicus [3]
  Delta SBP: -50 mmHg
Rattus norvegicus [4]
  Time: 1 h

## COc1ccc(N2CCN(CCn3c(=O)[nH]c4ccsc4c3=O)CC2)cc1
Rattus norvegicus [3]
  Delta SBP: -68 mmHg
Rattus norvegicus [4]
  Time: 1 h

## COc1ccccc1N1CCN(CCn2c(=O)c3cscc3n(C)c2=O)CC1
Rattus norvegicus [7]
  Delta SBP: -67 mmHg
Rattus norvegicus [8]
  Time: 0.5 h

## Cc1ccccc1N1CCN(CCn2c(=O)[nH]c3cscc3c2=O)CC1
Rattus norvegicus [7]
  Delta SBP: -36 mmHg
Rattus norvegicus [8]
  Time: 0.5 h

## O=c1[nH]c2cscc2c(=O)n1CCN1CCN(c2ccccc2Cl)CC1
Rattus norvegicus [7]
  Delta SBP: -51 mmHg
Rattus norvegicus [8]
  Time: 0.5 h

## COc1ccc(C(=O)n2c(=O)n(CCN3CCN(c4ccccc4OC)CC3)c(=O)c3cscc32)cc1
Rattus norvegicus [9]
  Time: 2 h
Rattus norvegicus [10]
  Delta SBP: -59 mmHg

## O=c1[nH]c2ccsc2c(=O)n1CCN1CCN(c2ccccc2)CC1
Rattus norvegicus [3]
  Delta SBP: -48 mmHg
Rattus norvegicus [4]
  Time: 0.5 h

## C#CCn1c(=O)n(CCN2CCN(c3ccccc3OC)CC2)c(=O)c2cscc21
Rattus norvegicus [11]
  Time: 1 h
Rattus norvegicus [3]
  Delta SBP: -52 mmHg

## O=c1[nH]c2cscc2c(=O)n1CCN1CCN(c2ccc(Cl)cc2)CC1
Rattus norvegicus [3]
  Delta SBP: -56 mmHg
Rattus norvegicus [4]
  Time: 0.5 h

## COc1ccccc1N1CCN(CCn2c(=O)c3cscc3n(C(=O)C(C)C)c2=O)CC1
Rattus norvegicus [1]
  Time: 0.5 h
Rattus norvegicus [2]
  Delta SBP: -53 mmHg

## Cl.O=c1[nH]c2cscc2c(=O)n1CCN1CCN(c2ccccc2)CC1
Rattus norvegicus [3]
  Delta SBP: -76 mmHg
Rattus norvegicus [4]
  Time: 0.5 h

## CCOC(=O)n1c(=O)n(CCN2CCN(c3ccccc3OC)CC2)c(=O)c2sccc21
Rattus norvegicus [9]
  Time: 0.5 h
Rattus norvegicus [10]
  Delta SBP: -30 mmHg

## CCOC(=O)CCCn1c(=O)n(CCN2CCN(c3ccccc3OC)CC2)c(=O)c2cscc21
Rattus norvegicus [3]
  Delta SBP: -87 mmHg
Rattus norvegicus [4]
  Time: 0.5 h

## COc1ccccc1N1CCN(CCn2c(=O)c3sccc3n(C(C)=O)c2=O)CC1
Rattus norvegicus [1]
  Time: 0.5 h
Rattus norvegicus [2]
  Delta SBP: -58 mmHg

## O=c1[nH]c2cscc2c(=O)n1CCN1CCN(c2cccc(Cl)c2)CC1
Rattus norvegicus [11]
  Time: 2 h
Rattus norvegicus [3]
  Delta SBP: -20 mmHg

## COc1ccccc1N1CCN(CCCn2c(=O)[nH]c3sccc3c2=O)CC1
Rattus norvegicus [11]
  Time: 0.5 h
Rattus norvegicus [3]
  Delta SBP: -68 mmHg

## COc1ccccc1N1CCN(CCn2c(=O)c3sccc3n(C)c2=O)CC1
Rattus norvegicus [7]
  Delta SBP: -56 mmHg
Rattus norvegicus [8]
  Time: 0.5 h

## O=c1[nH]c2sccc2c(=O)n1CCN1CCN(c2ccccc2)CC1
Rattus norvegicus [3]
  Delta SBP: -45 mmHg
Rattus norvegicus [4]
  Time: 1 h

## COc1ccccc1N1CCN(CCCn2c(=O)[nH]c3cscc3c2=O)CC1
Rattus norvegicus [3]
  Delta SBP: -38 mmHg
Rattus norvegicus [4]
  Time: 1 h

## CCOC(=O)CCCCn1c(=O)n(CCN2CCN(c3ccccc3OC)CC2)c(=O)c2sccc21
Rattus norvegicus [10]
  Delta SBP: -30 mmHg
Rattus norvegicus [12]
  Time: 0.5 h
